Experimental findings from ChEMBL document CHEMBL4257545, “Synthesis of novel perillyl-dihydropyrimidinone hybrids designed for antiproliferative activity” (Medchemcomm, 2018) are described below.

For data set [1], the system named is UACC-62. The data set can be described thus: Antiproliferative activity against human UACC62 cells assessed as cell growth inhibition after 48 hrs by sulforhodamine B assay. The class given is functional. To be noted: UACC-62, 48 h. An outline of the steps:
(§1)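 Human tumour lines and HaCaT normal keratinocytes in 96-well plates, exposed to compound in DMSO/RPMI (final DMSO 0.2%) for 48 h at 37 °C, 5% CO2. Cells were fixed with 50% trichloroacetic acid at time zero and after treatment. Protein was stained with sulforhodamine B and read at 540 nm. TGI (total growth inhibition) was derived by non-linear regression from triplicate runs.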

The next data set concerns U-251. The data set can be described thus: Antiproliferative activity against human U251 cells assessed as cell growth inhibition after 48 hrs by sulforhodamine B assay. Type of data set: functional. The following applies: U-251, 48 h. A digest of the protocol: as §1
On the technique in general: In SRB staining, fixed cells bind dye roughly in proportion to their protein.

In data set [2] the test system is MCF7. As to the kind of experiment: Antiproliferative activity against human MCF7 cells assessed as cell growth inhibition after 48 hrs by sulforhodamine B assay. Type of data set: functional. To be noted: MCF7, 48 h. An outline of the steps: as §1
In data set [3] the test system is NCI/ADR-RES. As to the kind of experiment: Antiproliferative activity against human NCI/ADR-RES cells assessed as cell growth inhibition after 48 hrs by sulforhodamine B assay. Type of data set: functional. A digest of the protocol:
as §1

The test system of data set [4] is 786-0. The data set can be described thus: Antiproliferative activity against human 786-0 cells assessed as cell growth inhibition after 48 hrs by sulforhodamine B assay. The class given is functional. To be noted: 786-0, 48 h. An outline of the steps: as §1
A further data set relates to NCI-H460. The data set can be described thus: Antiproliferative activity against human NCI-H460 cells assessed as cell growth inhibition after 48 hrs by sulforhodamine B assay. The class given is functional. The following applies: NCI-H460, 48 h. An outline of the steps:
as §1

Data set [5] relates to PC-3. As to the kind of experiment: Antiproliferative activity against human PC3 cells assessed as cell growth inhibition after 48 hrs by sulforhodamine B assay. The following applies: PC-3, 48 h. Type of data set: functional. A digest of the protocol:
as §1

For data set [6], the system named is OVCAR-3. The data set can be described thus: Antiproliferative activity against human OVCAR3 cells assessed as cell growth inhibition after 48 hrs by sulforhodamine B assay. The class given is functional. To be noted: OVCAR-3, 48 h. An outline of the steps:
as §1

Data set [7] relates to HT-29. The data set can be described thus: Antiproliferative activity against human HT-29 cells assessed as cell growth inhibition after 48 hrs by sulforhodamine B assay. The class given is functional. To be noted: HT-29, 48 h. An outline of the steps: as §1
Another data set relates to HaCaT. The data set can be described thus: Cytotoxicity against human HaCaT cells assessed as cell growth inhibition after 48 hrs by sulforhodamine B assay. The class given is cell-based. An outline of the steps: as §1
Data set [8] can be described thus: Selectivity index, ratio of TGI for human HaCaT cells to TGI for human U251 cells. The class given is toxicity. The following applies: HaCaT cells and U251 cells, read-out: Selectivity Index.
Data set [9] has as its system MCF7. The data set can be described thus: Antiproliferative activity against human MCF7 cells at 25 uM after 48 hrs by sulforhodamine B assay. Type of data set: functional, cell-based. A digest of the protocol:
(§2)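 Growth-inhibition profile of each tumour line at a single compound concentration of 25 μM. Cells were treated in DMSO/RPMI (final DMSO 0.2%) for 48 h at 37 °C, 5% CO2. Cells were fixed with 50% TCA before and after exposure. Cellular protein was quantified by sulforhodamine B staining at 540 nm.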

In data set [10] the test system is NCI/ADR-RES. As to the kind of experiment: Antiproliferative activity against human NCI/ADR-RES cells at 25 uM after 48 hrs by sulforhodamine B assay. Type of data set: functional, cell-based. A digest of the protocol: as §2
For data set [11], the system named is 786-0. The data set can be described thus: Antiproliferative activity against human 786-0 cells at 25 uM after 48 hrs by sulforhodamine B assay. Type of data set: functional, cell-based. A digest of the protocol: as §2
For data set [12], the system named is HT-29. The data set can be described thus: Antiproliferative activity against human HT-29 cells at 25 uM after 48 hrs by sulforhodamine B assay. Type of data set: functional, cell-based. An outline of the steps: as §2
Data set [13] relates to UACC-62. As to the kind of experiment: Antiproliferative activity against human UACC62 cells at 25 uM after 48 hrs by sulforhodamine B assay. Type of data set: functional, cell-based. An outline of the steps:
as §2

The test system of data set [14] is PC-3. As to the kind of experiment: Antiproliferative activity against human PC3 cells at 25 uM after 48 hrs by sulforhodamine B assay. Type of data set: functional, cell-based. An outline of the steps:
as §2

Data set [15] concerns OVCAR-3. The data set can be described thus: Antiproliferative activity against human OVCAR3 cells at 25 uM after 48 hrs by sulforhodamine B assay. The class given is functional, cell-based. An outline of the steps: as §2

Active and inactive are the calls of the source. No cut-off for these calls is given here.

In general, TGI refers to the concentration giving total growth inhibition. `C=C(C)[C@@H]1CC=C(Cn2cc(COc3ccccc3C3NC(=O)NC4=C3C(=O)CC(C)(C)C4)nn2)CC1` (stereo partly drawn): the TGI is 26.5 µM with UACC-62 [1]; 27 µM in the data set on U-251; 45 µM in the data set on MCF7 [2]; above 100 µM in the data set on NCI/ADR-RES [3]; 26.7 µM with 786-0 [4]; 38.7 µM with NCI-H460. For the same compound, the concentration for total growth inhibition (TGI) is 21.7 µM in the data set on PC-3 [5], 11.8 µM in the data set on OVCAR-3 [6], 28.9 µM in the data set on HT-29 [7] and 78.72 µM with HaCaT.
Turning to `C=C(C)[C@@H]1CC=C(Cn2cc(COc3cc(C4NC(=O)NC5=C4C(=O)CC(C)(C)C5)ccc3OC)nn2)CC1` (stereo partly drawn), the TGI with UACC-62 [1] was 62 µM; in the data set on U-251, 8.28 µM; with MCF7 [2], 44.8 µM; in the data set with NCI/ADR-RES [3], above 100 µM; with 786-0 [4] it was above 100 µM; in the data set on NCI-H460, above 100 µM. Further, the TGI was 79.9 µM with PC-3 [5], above 100 µM with OVCAR-3 [6], above 100 µM in the data set on HT-29 [7] and 451.02 µM with HaCaT. Moreover, the selectivity ratio in [8] stood at 54.5.
Take `C=C(C)[C@@H]1CC=C(Cn2cc(COc3ccccc3C3NC(=O)NC(C)=C3C(=O)OCC)nn2)CC1` (stereo partly drawn): the TGI with UACC-62 [1], in the data set with U-251, with MCF7 [2], in the data set on NCI/ADR-RES [3], with 786-0 [4] and with NCI-H460 was above 100 µM throughout. The total growth inhibition concentration (TGI) in the data set with PC-3 [5] is above 100 µM; with OVCAR-3 [6], 81.2 µM; in the data set on HT-29 [7], above 100 µM; in the data set on HaCaT, 294.37 µM.
Take `COc1cccc2c1C(=O)c1c(O)c3c(c(O)c1C2=O)C[C@@](O)(C(=O)CO)C[C@@H]3O[C@H]1C[C@H](N)[C@H](O)[C@H](C)O1` [DOXORUBICIN]: the TGI stood at 1.66 µM with UACC-62 [1]; 0.09 µM in the data set with U-251; 0.99 µM in the data set with MCF7 [2]; 0.78 µM in the data set with NCI/ADR-RES [3]; 0.02 µM in the data set on 786-0 [4]; 0.46 µM in the data set on NCI-H460. Moreover, the total growth inhibition concentration (TGI) amounted to 15.7 µM with PC-3 [5], 0.04 µM in the data set on OVCAR-3 [6], 0.88 µM in the data set on HT-29 [7] and 1.47 µM with HaCaT.
Turning to `C=C(C)[C@@H]1CC=C(Cn2cc(COc3cccc(C4NC(=O)NC5=C4C(=O)CC(C)(C)C5)c3)nn2)CC1` (stereo partly drawn), the TGI in the data set with UACC-62 [1] was 20.9 µM; with U-251 it was 26 µM; in the data set with MCF7 [2], 31 µM; in the data set on NCI/ADR-RES [3] it was above 100 µM; in the data set with 786-0 [4], above 100 µM; in the data set with NCI-H460, 51.6 µM. The TGI in the data set with PC-3 [5] was 21.9 µM; in the data set with OVCAR-3 [6] it was above 100 µM; in the data set on HT-29 [7], 49 µM; in the data set on HaCaT, 36.44 µM.
As to `C=C(C)[C@@H]1CC=C(Cn2cc(COc3cc(C4NC(=O)NC(C)=C4C(=O)OCC)ccc3OC)nn2)CC1` (stereo partly drawn), the TGI is 37.8 µM in the data set with UACC-62 [1]; 98.1 µM with U-251; above 100 µM in the data set with MCF7 [2]; above 100 µM in the data set on NCI/ADR-RES [3]; above 100 µM with 786-0 [4]; above 100 µM with NCI-H460. The TGI was above 100 µM in the data set on PC-3 [5], 13.5 µM with OVCAR-3 [6], above 100 µM with HT-29 [7] and 79.75 µM in the data set with HaCaT.
For `CCOC(=O)C1=C(C)NC(=O)NC1c1cccc(O)c1` (stereo not drawn), the outcome in the data set with MCF7 [9], with NCI/ADR-RES [10], with 786-0 [11], with HT-29 [12], in the data set with UACC-62 [13] and in the data set on PC-3 [14] was Active. For the same compound, the result in the data set on OVCAR-3 [15] was Active.
For `C=C(C)[C@@H]1CC=C(Cn2cc(COc3ccc(C4NC(=O)NC(C)=C4C(C)=O)cc3)nn2)CC1` (stereo partly drawn), the TGI in the data set on UACC-62 [1] was 20.5 µM; with U-251, 20 µM; with MCF7 [2], 29 µM; in the data set with NCI/ADR-RES [3], above 100 µM; in the data set with 786-0 [4], 23.3 µM; with NCI-H460 it was 78.2 µM. Also, the TGI in the data set with PC-3 [5] is 49.3 µM; with OVCAR-3 [6], 32.6 µM; in the data set on HT-29 [7] it was 62.6 µM; in the data set on HaCaT it was 44.47 µM.
Turning to `C=C(C)[C@@H]1CC=C(Cn2cc(COc3cc(C4NC(=O)NC(C)=C4C(C)=O)ccc3OC)nn2)CC1` (stereo partly drawn), the TGI was above 100 µM in the data set on UACC-62 [1]; above 100 µM in the data set with U-251; above 100 µM with MCF7 [2]; 84.9 µM with NCI/ADR-RES [3]; above 100 µM in the data set with 786-0 [4]; above 100 µM in the data set on NCI-H460. For the same compound, the TGI was above 100 µM in the data set with PC-3 [5], above 100 µM with OVCAR-3 [6], 96 µM with HT-29 [7] and 486.19 µM with HaCaT.
